pKi: −log10 of the molar value. Active and inactive are the calls of the source. No cut-off for these calls is given here.
Assays:
[1] = target: Sigma non-opioid intracellular receptor 1 (Cavia porcellus, UniProt Q60492); assay: Displacement of [3H](+)-pentazocine from guinea pig sigma1 opioid receptor by liquid scintillation counting
[2] = Neuroprotective activity against glutamate-induced transglutaminase-2 expression albino rat astrocytes assessed as reduction in transglutaminase level at 25 uM by immunoblotting; format: functional, cell-based; details: Astrocyte
Summary of the method: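 Primary rat neocortical astroglial cultures at 14 DIV, about 90-95% GFAP-positive. Exposed for 24 h to ligand at 25 μM, with or without glutamate at 500 μM. TG2 expression was measured by immunoblot with densitometry and compared against control and glutamate-alone cultures.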

[3] = (§1) Displacement of [3H]-DTG from sigma2 opioid receptor by liquid scintillation counting; design: species or system Cavia porcellus
[4] = system: Astrocyte; assay: Neuroprotective activity against glutamate-induced GSH depletion in rat astrocytes assessed as GSH level at 25 uM measured per gram of protein by spectrofluorimetry (RVb = 9.08 +/- 0.9 […]); format: functional
[5] = system: Astrocyte; assay: Neuroprotective activity against glutamate-induced ROS production in albino rat astrocytes assessed as dichlorofluresceine produced per gram of protein per 30 mins at 25 uM by spectrofluorimetry (RVb = 4.45 +/- 0.51 nmol); format: functional
[6] = species on record: Cavia porcellus; assay: as §1
[7] = system: Rattus norvegicus; assay: Analgesic activity in Sprague-Dawley rat assessed as reduction in (-)-U50,488H-induced tail flick latency at 1 mg/kg, sc pretreated 30 mins prior to (-)-U50,488H challenge; format: functional, organism-based; design: dose 1 mg/kg
Summary of the method: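 Rat tail-flick test. Ligand given systemically at 1 mg/kg sc as a pretreatment before a KOP agonist. Tail-flick latency was followed over the observation period, with basal latency also recorded.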

Sigma non-opioid intracellular receptor 1, sequence (Q60492 whole entry): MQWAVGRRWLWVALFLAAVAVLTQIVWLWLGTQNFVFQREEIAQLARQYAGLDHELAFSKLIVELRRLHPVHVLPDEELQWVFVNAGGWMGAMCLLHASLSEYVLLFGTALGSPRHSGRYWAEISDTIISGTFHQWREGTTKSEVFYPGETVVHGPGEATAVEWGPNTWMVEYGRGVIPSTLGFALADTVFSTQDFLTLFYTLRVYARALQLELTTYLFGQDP

Compound | pKi [1] | Activity [2] | pKi [3] | Activity [4] [nmol] | Activity [5] [nmol] | Activity [6] [nM] | Activity [7]
COC(=O)[C@]1(c2ccc(C)cc2)C[C@@H]1CN1CCC(O)(c2ccccc2)CC1 | 8.72 | Active | 7.30 | 13.44 | 3.05 | – | –
COC(=O)[C@@]1(c2ccc(C)cc2)C[C@H]1CN1CCC(O)(c2ccccc2)CC1 | 7.89 | inactive | – | 14.87 | 3.67 | 103 | Active
COC(=O)C1(c2ccc(C)cc2)CC1CN1CCC(O)(c2ccccc2)CC1 (racemic) | 8.74 | inactive | 7.68 | 8.05 | 5.51 | – | –
CC(C)=CCN1CC[C@]2(C)c3cc(O)ccc3C[C@H]1[C@H]2C [(+)-PENTAZOCINE] | – | Active | – | 14.15 | 3.46 | – | –
CC[C@H]1C[C@H]2C[C@H]3c4[nH]c5ccc(OC)cc5c4CCN(C2)[C@@H]13 [IBOGAINE] | – | inactive | – | 7.95 | 5.82 | – | –
